Sampled rows, rich in hits. Any-hit rate of the full collection: about 1.6%.
S100A4 MyoIIA = inhibitors of human S100A4 binding to myosin IIA peptide | 360,000 compounds, 0.14% hits | S100A4/TAMRA-MyoIIA peptide fluorescence polarization | P26447 | inhibition, % at 10.7 µM;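 active means mean inhibition of at least 70% across replicates, with every replicate also reaching that level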
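Material: S100A4 monomer protein / Buffer or medium: 50 mM HEPES pH 7.2, 10 mM CaCl2, 100 mM KCl / Times: 5 min incubation before reading / Benchmarks: neutral control DMSO, positive control TFP / Reagent: labelled myosin peptide probe, 5 nM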
SR-BI HDL uptake = mouse SR-BI HDL lipid transfer inhibition. Q61009. ldlA[mSR-BI] CHO cells, DiI-HDL uptake fluorescence, 3 h. inhibition, % at 12.5 µM. 320,000 compounds, 0.96% hits. AID 488896;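 active means mean replicate inhibition of at least 70% and a set share of replicates each scoring 70 or more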;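 further: 0% = median of neutral control wells and 100% = median of positive control wells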
RAD54 branch = inhibitors of human RAD54 branch migration; Q92698; RAD54 Holliday junction branch migration, FAM/BHQ fluorescence; inhibition, % at 10.4 µM; 360,000 compounds, 0.14% hits; AID 602329;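 active means mean normalized replicate activity at least 40 and at least half of replicates scoring 40 or more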;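 further: 0% = median of neutral control wells and 100% = median of positive control wells; inhibitors cause a drop in the FAM fluorescence signal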
Target sequence (Q92698 whole entry, looked up): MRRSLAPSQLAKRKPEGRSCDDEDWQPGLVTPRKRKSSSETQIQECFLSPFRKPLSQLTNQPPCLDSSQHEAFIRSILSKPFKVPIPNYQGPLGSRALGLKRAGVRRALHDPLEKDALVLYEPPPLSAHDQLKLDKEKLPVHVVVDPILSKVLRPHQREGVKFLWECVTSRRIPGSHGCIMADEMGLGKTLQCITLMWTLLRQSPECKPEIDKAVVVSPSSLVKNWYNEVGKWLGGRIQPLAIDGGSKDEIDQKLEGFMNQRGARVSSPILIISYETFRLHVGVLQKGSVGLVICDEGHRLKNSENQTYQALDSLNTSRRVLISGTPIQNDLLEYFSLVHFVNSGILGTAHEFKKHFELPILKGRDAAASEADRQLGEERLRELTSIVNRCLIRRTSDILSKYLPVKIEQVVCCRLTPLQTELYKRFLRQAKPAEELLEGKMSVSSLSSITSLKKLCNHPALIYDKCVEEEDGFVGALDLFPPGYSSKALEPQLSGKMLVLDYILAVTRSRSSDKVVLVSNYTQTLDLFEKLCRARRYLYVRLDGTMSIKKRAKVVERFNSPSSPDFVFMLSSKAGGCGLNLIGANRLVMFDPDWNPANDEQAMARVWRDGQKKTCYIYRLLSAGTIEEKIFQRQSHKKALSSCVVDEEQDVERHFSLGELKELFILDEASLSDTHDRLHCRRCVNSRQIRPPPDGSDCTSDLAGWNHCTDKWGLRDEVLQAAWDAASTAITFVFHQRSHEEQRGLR
PvdQ inh = P. aeruginosa PvdQ acylase inhibition; purified PvdQ acylase, fluorescence plate reader; inhibition, % at 10 µM; 340,000 compounds, 0.063% hits; AID 488965; in the data active means inhibition above about 30%, passing the limit was not always enough;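 further: 0% = vehicle neutral wells and 100% = reference inhibitor wells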
dFosB activator = mouse delta FosB homodimer activation | purified delta FosB, TAMRA-CDK5 oligo fluorescence polarization; percent of positive-control signal above neutral wells | activation, % at 25 µM | 340,000 compounds, 0.99% hits | AID 493131;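 active means mean activation above about 17%, with every replicate also reaching it, limit read from the data, passing the limit was not always enough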
SR-BI uptake up = activators of SR-BI mediated HDL lipid uptake. CHO ldlA[mSR-BI] cells, DiI-HDL uptake fluorescence, 3 h; 100 = double the neutral-control signal. 320,000 compounds, 0.096% hits. AID 504775. activation, % at 12.5 µM;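 active means mean replicate activation of at least 60% and every replicate at or above 60%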;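 further: 0% = median plate neutral-control signal and 100% = twice that signal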
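Material – SR-BI-overexpressing, LDLR-lacking CHO cells · Medium – BSA-supplemented, HEPES-buffered Ham's F12, pH 7.4 · Doses – single concentration · Times – compound with DiI-HDL co-incubation, 3 h at 37 °C · Measured by – bottom-read fluorescence, 550/595 nm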
Active calls of the source: *; i = inactive; · = not tested or not shown; ! = not active in a repeat.

SMILES | S100A4 MyoIIA | SR-BI HDL uptake | RAD54 branch | PvdQ inh | dFosB activator | SR-BI uptake up
O=C(Nc1ccc(-c2csc(Nc3ccccc3)n2)cc1)c1cc([N+](=O)[O-])cc(C(F)(F)F)c1 | 0 | 96* | 0 | -14 | 1 | -96
COc1ccc(-c2ccc3c(c2)O[C@H](CN(C)C(C)=O)[C@@H](C)CN([C@H](C)CO)S3(=O)=O)cc1 | 13 | · | -28 | · | · | ·
COc1ccc(NC(=O)Nc2ccc3c(c2)C(=O)N([C@@H](C)CO)C[C@@H](C)[C@H](CN(C)Cc2ccc(C(F)(F)F)cc2)OCCCC[C@@H](C)O3)cc1 | 5 | · | -3 | · | · | ·
O=C(Cn1c(NCCO)nc2ccccc21)c1ccco1 | -2 | -61 | -7 | 13 | -5 | 61*
c1ccc2c(CN3CCCCC3)csc2c1 | -4 | -34 | · | -6 | 2 | 34
O=[N+]([O-])c1ccc(-c2ccc(S(=O)(=O)N3CCOCC3)cc2)cc1 | 33 | 80* | 1 | -15 | -10 | -80
CN(C)C(=O)[C@@H]1[C@@H](CO)[C@@H]2Cn3c(ccc(-c4ccccc4F)c3=O)[C@@H]2N1C(=O)c1cnccn1 | -7 | · | 0 | · | · | ·
CN(C)C(=O)c1cccc(-c2ccc([C@H]3[C@@H](C#N)N(C(=O)C4CCCC4)[C@H]3CO)cc2)c1 | -22 | · | · | · | · | ·
Cc1ccc(C(=O)NNc2c3ccccc3nc3ccccc23)cc1 | -7 | 97* | 7 | 6 | -6 | -97
O=C(N[C@H]1C=C[C@@H](CC(=O)N2CCOCC2)O[C@H]1CO)c1ccc2c(c1)OCO2 | 0 | · | -2 | · | · | ·
CC(C)Cc1cc(C(=O)Nc2ccccc2)c2ccccc2n1 | -13 | 70* | 6 | -15 | -3 | -70
CC1Sc2ccc(S(=O)(=O)N3CCC(C(=O)NCC(C)c4ccccc4)CC3)cc2NC1=O (stereo unspecified) | -3 | -133 | -2 | -4 | -6 | 133*
O=C(Cc1cccc2ccccc12)NN1C(=O)/C(=C\c2cccnc2)SC1=S | 2 | -17 | 1 | -12 | 141* | 17
O=C(N/N=C/c1cc(Cl)ccc1O)C(=O)Nc1ccccc1OC(F)(F)C(F)F | -2 | 119* | · | -2 | 2 | -119
O=C(Nc1ccc2ncccc2c1)Nc1ccc2ncccc2c1 | -2 | 26 | -4 | 0 | -4 | -26
Cc1ccc2c(c1)c1c3n2CCCNC3CCC1 (stereo unspecified) | -5 | 9 | 13 | -28 | 0 | -8
Cc1ccc(S(=O)(=O)Nc2ccc3c(c2)nc(CCN2CCN(c4ccccn4)CC2)n3C)cc1 | -4 | 34 | 7 | -9 | -5 | -34
Cc1ccc(NC(=O)CCC(=O)N/N=C/c2ccccc2O)cc1 | 0 | 0 | 11 | -17 | 6 | 0
CC(C)NC(=O)Nc1ccc2c(c1)C(=O)N([C@@H](C)CO)C[C@H](C)[C@@H](CN(C)Cc1ccncc1)OCCCC[C@H](C)O2 | -3 | · | 9 | · | · | ·
NC(=O)Nc1ccc(C(=O)OCC(=O)Nc2cccc(S(=O)(=O)NC3=NCCC3)c2)cc1 | -6 | 76* | -1 | -6 | -9 | -76
CCCCOC(=O)c1ccc(-c2ccc(/C=N/NC(=S)NCC)o2)cc1 | · | 88* | · | 17 | -4 | -88
COc1ccc(C(=O)Nc2sc(C)c(-c3ccccc3)c2C#N)cc1OC | · | 85* | 11 | -14 | -1 | -85
O=C(Nc1ccc2c(c1)[C@@H]1C[C@H](CC(=O)N3CCOCC3)O[C@H](CO)[C@@H]1O2)c1cccnc1 | -1 | · | -4 | · | · | ·
Cc1ccc(Nc2nc3ccccc3nc2Nc2c(C)n(C)n(-c3ccccc3)c2=O)cc1 | -4 | 92* | · | -8 | -1 | -92
Cc1cc(C(=O)N/N=C/c2c(C)[nH]n(-c3ccccc3)c2=O)n[nH]1 | 6 | 33 | 2 | -4 | -11 | -33
SMILES | S100A4 MyoIIA | SR-BI HDL uptake | RAD54 branch | PvdQ inh | dFosB activator | SR-BI uptake up
COc1ccc(-n2nc(C(=O)NCC(=O)N3CCN(c4ccc(F)cc4)CC3)c3ccccc3c2=O)c(OC)c1 | -5 | 61 | 7 | -2 | -10 | -61
CC1=C(CC/C(C)=N/NC(N)=S)C(C)(C)CCC1 | 0 | 76* | -1 | 0 | -8 | -76
COc1ccc(-c2cn3c(C)c(C(=O)Nc4ccncc4)sc3n2)cc1 | 8 | 83* | 11 | -16 | 2 | -83
O=C(C[C@@H]1C=C[C@@H](NC(=O)C2CCOCC2)[C@H](CO)O1)NCc1ccccc1Cl | -1 | · | · | · | · | ·
CCOc1ccc(NC(=O)CNC(=O)c2ccc(OC)cc2)cc1 | 1 | · | · | -5 | -6 | ·
COc1ccc(C(C(=O)NC2CCCC2)N(CC2CCCO2)C(=O)Cn2nnc(-c3ccc(C)o3)n2)cc1 (stereo unspecified) | 15 | 2 | -9 | 0 | -8 | -2
CCOC(=O)c1c(-c2ccc(-c3ccccc3)cc2)csc1NC(=O)c1cccc(N2C(=O)CCC2=O)c1 | · | 72* | · | -9 | -9 | -72
COc1ccc(CN2CCCC(C(=O)c3cccc(OC(C)C)c3)C2)cc1Cn1cccn1 (stereo unspecified) | -2 | · | -3 | 33* | -5 | ·
COc1cccc(-n2c(SCC(=O)N3CCc4ccccc43)nnc2-c2c[nH]c3ccccc23)c1 | 0 | 13 | 14 | -7 | -6 | -13
Oc1ccc(-c2csc(Nc3ccccn3)n2)c(O)c1 | 3 | 52 | 15 | 12 | -11 | -52
CO[C@@H]1CN(C)C(=O)c2ccc(NC(=O)C3CCC3)cc2OC[C@H](C)N(C)C[C@H]1C | 2 | · | -9 | · | · | ·
CCC(=O)Nc1ccc2c(c1)OC[C@H](C)N(C(=O)Cc1ccccn1)C[C@@H](C)[C@H](OC)CN(C)C2=O | 6 | · | 1 | · | · | ·
CCOC(CNC(=O)c1cc2c(=O)n(CC)c3ccccc3c2s1)OCC | -3 | 82* | 0 | -16 | -24 | -82
Cc1[nH]n(-c2ccccc2)c(=O)c1/C=N/NC(=O)c1ccc(O)cc1O | 1 | 44 | -11 | 1 | -16 | -44
CSc1cccc(NC(=O)N2CCc3ccc(NC(=O)c4ccccn4)cc3C2)c1 | 7 | 76* | 4 | 8 | -3 | -76
O=C(CCCN1C(=O)/C(=C\c2cccs2)SC1=S)Nc1cc([N+](=O)[O-])ccc1O | 11 | -3 | -8 | 8 | 26* | 3
CC1CCN(c2ccc(NC(=O)c3ccc([N+](=O)[O-])o3)cc2)CC1 | -2 | 87* | 0 | -17 | -11 | -87
CO[C@@H]1CN(C)C(=O)c2cc(NC(=O)c3nc4ccccc4s3)ccc2OC[C@H](C)N(Cc2cccnc2)C[C@H]1C | 12 | · | · | · | · | ·
CC1Cc2ccccc2N1Cc1cc(=O)c(OCC(=O)Nc2ccccc2)co1 (stereo unspecified) | -3 | 3 | -8 | -1 | -8 | -3
C[n+]1c2cc(N)ccc2cc2ccc(N)cc21 | 31 | 9 | i | -1 | 33*! | -9
ON(CCc1ccncc1)Cc1ccccc1 | 72* | -19 | -3 | -2 | -4 | 19
O=[N+]([O-])c1ccc(Nc2nc(N/N=C\c3ccc4c(c3)OCO4)nc(N3CCCCC3)n2)cc1 | · | 62 | -6 | -12 | 63* | -62

Assay outcomes from PubChem BioAssay.
